Activity calls are given as the source filed them. No cut-off for these calls is given here.
What was measured:
[1] = biological target: T1, Peroxisome proliferator-activated receptor delta (Homo sapiens) (UniProt Q03181); experiment: Partial agonist activity at Gal4-fused PPARdelta LBD (unknown origin) expressed in HEK293T cells after 14 to 16 hrs by dual-Glo luciferase assay relative to L165041; assay type: cell-based
T1 sequence (whole entry): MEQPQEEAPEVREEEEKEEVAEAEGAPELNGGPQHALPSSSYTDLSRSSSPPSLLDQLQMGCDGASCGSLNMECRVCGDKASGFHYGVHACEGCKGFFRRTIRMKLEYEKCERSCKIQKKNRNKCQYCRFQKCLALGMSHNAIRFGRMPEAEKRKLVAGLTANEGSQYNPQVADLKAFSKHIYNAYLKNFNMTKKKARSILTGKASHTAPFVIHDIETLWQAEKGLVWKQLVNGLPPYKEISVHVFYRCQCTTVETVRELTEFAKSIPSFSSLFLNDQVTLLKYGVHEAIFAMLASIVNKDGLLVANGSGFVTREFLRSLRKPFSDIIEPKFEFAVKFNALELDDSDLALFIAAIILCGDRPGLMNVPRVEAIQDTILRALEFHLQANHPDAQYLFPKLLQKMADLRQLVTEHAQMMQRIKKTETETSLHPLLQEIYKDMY
Procedure, shortened: (§1)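 Gal4 hybrid reporter assay in transiently transfected HEK293T cells. Constructs fuse the yeast Gal4 DNA-binding domain to the human receptor LBD. Firefly luciferase is the reporter. Constitutive renilla luciferase monitors transfection efficiency and toxicity. EC50 and maximal relative activation are reported as mean±S.E.M., n≥3.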

[2] = biological target: T2, Peroxisome proliferator-activated receptor gamma (Homo sapiens) (UniProt P37231); experiment: Partial agonist activity at Gal4-fused PPARgamma LBD (unknown origin) expressed in HEK293T cells after 14 to 16 hrs by dual-Glo luciferase assay relative to pioglitazone; assay type: cell-based; procedure, shortened: as §1
T2 sequence (whole entry): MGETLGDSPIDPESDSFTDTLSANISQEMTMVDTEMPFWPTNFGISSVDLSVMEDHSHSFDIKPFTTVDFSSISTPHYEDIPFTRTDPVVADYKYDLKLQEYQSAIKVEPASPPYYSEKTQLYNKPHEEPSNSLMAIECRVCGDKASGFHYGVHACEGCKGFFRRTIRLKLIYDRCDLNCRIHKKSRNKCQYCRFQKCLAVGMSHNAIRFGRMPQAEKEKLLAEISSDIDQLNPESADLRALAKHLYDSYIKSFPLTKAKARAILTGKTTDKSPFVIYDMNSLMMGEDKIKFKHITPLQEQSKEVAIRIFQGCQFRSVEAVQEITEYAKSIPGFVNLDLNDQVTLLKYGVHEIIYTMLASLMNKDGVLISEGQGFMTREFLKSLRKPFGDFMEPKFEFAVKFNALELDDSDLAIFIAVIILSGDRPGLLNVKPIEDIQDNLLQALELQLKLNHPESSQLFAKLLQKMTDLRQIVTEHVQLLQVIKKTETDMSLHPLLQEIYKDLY

[3] = biological target: T3, Peroxisome proliferator-activated receptor alpha (Homo sapiens, UniProt Q07869); experiment: Partial agonist activity at Gal4-fused PPARalpha LBD (unknown origin) expressed in HEK293T cells after 14 to 16 hrs by dual-Glo luciferase assay; assay type: cell-based; procedure, shortened: as §1
T3 sequence (Q07869 whole entry): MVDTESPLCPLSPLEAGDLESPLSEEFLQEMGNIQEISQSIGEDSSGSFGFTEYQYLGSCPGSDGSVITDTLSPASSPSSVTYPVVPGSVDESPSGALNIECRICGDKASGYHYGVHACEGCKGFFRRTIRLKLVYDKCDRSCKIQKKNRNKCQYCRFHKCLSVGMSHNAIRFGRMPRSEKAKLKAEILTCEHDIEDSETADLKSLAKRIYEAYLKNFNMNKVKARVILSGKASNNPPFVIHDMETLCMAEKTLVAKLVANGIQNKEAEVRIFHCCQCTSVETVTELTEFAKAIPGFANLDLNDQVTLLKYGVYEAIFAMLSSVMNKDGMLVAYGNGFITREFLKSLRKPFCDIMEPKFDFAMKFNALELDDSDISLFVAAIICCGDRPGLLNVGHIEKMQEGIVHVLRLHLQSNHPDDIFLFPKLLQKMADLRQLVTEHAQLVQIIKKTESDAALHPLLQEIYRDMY

[4] = biological target: T4, Peroxisome proliferator-activated receptor gamma (Homo sapiens, UniProt P37231); experiment: Partial agonist activity at Gal4-fused PPARgamma LBD (unknown origin) expressed in HEK293T cells after 14 to 16 hrs by dual-Glo luciferase assay; assay type: cell-based; procedure, shortened: as §1
T4 sequence (P37231 whole entry): T2 sequence (whole entry)

[5] = biological target: T5, Peroxisome proliferator-activated receptor delta (Homo sapiens, UniProt Q03181); experiment: Partial agonist activity at Gal4-fused PPARdelta LBD (unknown origin) expressed in HEK293T cells after 14 to 16 hrs by dual-Glo luciferase assay; assay type: cell-based; procedure, shortened: as §1
T5 sequence (Q03181 whole entry): T1 sequence (whole entry)

[6] = biological target: T6, Peroxisome proliferator-activated receptor alpha (Homo sapiens) (UniProt Q07869); experiment: Partial agonist activity at Gal4-fused PPARalpha LBD (unknown origin) expressed in HEK293T cells after 14 to 16 hrs by dual-Glo luciferase assay relative to GW7647; assay type: cell-based; procedure, shortened: as §1
T6 sequence (whole entry): T3 sequence (Q07869 whole entry)

[7] = biological target: T1, Peroxisome proliferator-activated receptor delta (Homo sapiens); experiment: Partial agonist activity at Gal4-fused PPARdelta LBD (unknown origin) expressed in HEK293T cells at 10 uM after 14 to 16 hrs by dual-Glo luciferase assay; assay type: cell-based
[8] = Effect on recombinant PPARgamma LBD/N-terminal GFP-fused RXRalpha mutant LBD (unknown origin) protein-protein dimerization at 10 uM measured after 2 hrs by HTRF assay; settings: human
Procedure, shortened: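 Cell-free HTRF assay of PPARγ–RXRα dimerization on recombinant proteins.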

[9] = biological target: T7, RXR alpha/PPAR gamma (Homo sapiens) (UniProt P37231+P19793); experiment: Partial agonist activity at 1:2 Gal4-fused PPARgamma LBD/Gal4-fused RXRalpha (unknown origin) expressed in HEK293T cells at 0.1 to 1 uM after 14 to 16 hrs by dual-Glo luciferase assay; assay type: cell-based
Procedure, shortened: (§2)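 Gal4-PPARγ hybrid reporter assay in HEK293T cells with Gal4-RXRα co-transfected. Firefly luciferase is the read-out, with constitutive renilla as the transfection and viability control. Efficacy is expressed relative to pioglitazone (1 µM). Activity data are normalized to counter variations in receptor protein amount.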

[10] = test system: PPARgamma/RXR (Homo sapiens); experiment: Partial agonist activity at PPARgamma/RXR (unknown origin) expressed in HEK293T cells at 0.1 to 1 uM after 14 to 16 hrs by PPRE1 reporter gene based dual-Glo luciferase assay; settings: HEK-293T
[11] = biological target: T2, Peroxisome proliferator-activated receptor gamma (Homo sapiens); experiment: Partial agonist activity at recombinant N-terminal GFP-fused PPARgamma LBD (unknown origin) assessed as increase in biotinylated-CBP peptide recruitment measured after 2 hrs by HTRF assay
Procedure, shortened: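 Cell-free HTRF assay of CBP coactivator recruitment to recombinant PPARγ protein.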

[12] = biological target: T7, RXR alpha/PPAR gamma (Homo sapiens); experiment: Partial agonist activity at 1:1 Gal4-fused PPARgamma LBD/Gal4-fused RXRalpha (unknown origin) expressed in HEK293T cells after 14 to 16 hrs by dual-Glo luciferase assay; assay type: cell-based; procedure, shortened: as §2

Row | max activation [1] | max activation [2] | EC50 [3] | EC50 [4] | EC50 [5] | max activation [6] | Activity [7] | Structure (SMILES) | Activity [8] | Activity [9] | EC50 [10] | Activity [11] | Activity [12]
1 | 27% | 43% | 770 nM | 4900 nM | 7000 nM | 31% |  | CCCCCCC(Sc1nc2ccc(NC(=O)c3ccccc3)cc2s1)C(=O)O (centres undefined) |  |  |  |  | 
2 |  | 30% | 900 nM | 700 nM |  | 17% | inactive | CCCCCCC(Sc1nc2ccc(NS(=O)(=O)c3ccc(C(C)(C)C)cc3)cc2s1)C(=O)O (centres undefined) |  |  |  |  | 
3 | 21% | 39% | 700 nM | 50 nM | 5300 nM | 16% |  | CCCCCCC(Sc1nc2ccc(NS(=O)(=O)c3ccc(Cl)cc3)cc2s1)C(=O)O (centres undefined) |  |  |  |  | 
4 |  | 73% | 1400 nM | 2800 nM | > 10000 nM | 26% |  | CCCCCCC(Sc1nc2ccc(NCc3ccc(Cl)c(Cl)c3)cc2s1)C(=O)O (centres undefined) |  |  |  |  | 
5 |  | 50% | 1360 nM | 2400 nM |  | 37% | inactive | CCCCCCC(Sc1nc2ccc(NCc3ccc(Cl)cc3)cc2s1)C(=O)O (centres undefined) |  |  |  |  | 
6 |  | 7.1% | 4400 nM | 3700 nM |  | 11% | inactive | CCCCC(Sc1nc2ccc(NC(=O)c3ccc(C(C)(C)C)cc3)cc2s1)C(=O)O (centres undefined) |  |  |  |  | 
7 |  | 47% | 1900 nM | 1500 nM |  | 51% | inactive | CCCCCCC(Sc1nc2ccc(NCc3cccc(Cl)c3)cc2s1)C(=O)O (centres undefined) |  |  |  |  | 
8 | 19% | 47% | 1000 nM | 1700 nM | 6100 nM | 28% |  | CCCCCCC(Sc1nc2ccc(NCc3ccccc3)cc2s1)C(=O)O (centres undefined) |  |  |  |  | 
9 |  | 39% | 3100 nM | 1800 nM | > 10000 nM | 59% |  | CCCCCCC(Sc1nc2ccc(NCc3ccc(C(F)(F)F)cc3)cc2s1)C(=O)O (centres undefined) |  |  |  |  | 
10 | 13% | 75% | 250 nM | 160 nM | 400 nM | 28% |  | CCCCCC[C@H](Sc1nc2ccc(NS(=O)(=O)c3ccc(Cl)cc3Cl)cc2s1)C(=O)O | Not Active |  |  |  | 
11 | 23% | 53% | 4000 nM | 3000 nM | 4300 nM | 32% |  | CCCCCCC(Sc1nc2ccc(NCc3ccc4ccccc4c3)cc2s1)C(=O)O (centres undefined) |  |  |  |  | 
12 |  | 28% | 4000 nM | 3700 nM |  | 39% | inactive | CCCCCCC(Sc1nc2ccc(NCc3ccc(C(C)(C)C)cc3)cc2s1)C(=O)O (centres undefined) |  |  |  |  | 
13 | 22% | 19% | 3100 nM | 4300 nM | 6200 nM | 12% |  | CCCCCCC(Sc1nc2ccc(NC(=O)c3ccc(C(C)(C)C)cc3)cc2s1)C(=O)O (centres undefined) |  |  |  |  | 
14 |  | 34% | 400 nM | 770 nM | > 10000 nM | 26% |  | CCCCCCC(Sc1nc2ccc(NCc3ccc(-c4ccccc4)cc3)cc2s1)C(=O)O (centres undefined) |  |  |  |  | 
15 |  | 26% | 5000 nM | 260 nM |  | 23% | inactive | CCCCCCC(Sc1nc2ccc(NS(=O)(=O)c3ccc(-c4ccccc4)cc3)cc2s1)C(=O)O (centres undefined) |  |  |  |  | 
16 | 25% | 35% | 3800 nM | 2900 nM | 9200 nM | 19% |  | CCCCCCC(Sc1nc2ccc(NCc3cc(Cl)cc(Cl)c3)cc2s1)C(=O)O (centres undefined) |  |  |  |  | 

Row | Structure (SMILES) | max activation [1] | max activation [2] | EC50 [3] | EC50 [4] | EC50 [5] | max activation [6] | Activity [7] | Activity [8] | Activity [9] | EC50 [10] | Activity [11] | Activity [12]
17 | CCCCCC[C@@H](Sc1nc2ccc(NS(=O)(=O)c3ccc(Cl)cc3Cl)cc2s1)C(=O)O | 26% | 101% | 430 nM | 1.6 nM | 810 nM | 18% |  | Not Active | Active | 160 nM | Active | Active

— ChEMBL document CHEMBL4354876, “A Selective Modulator of Peroxisome Proliferator-Activated Receptor γ with an Unprecedented Binding Mode” (J Med Chem, 2020)
